Source: PMC7733813 (Proceedings of the National Academy of Sciences of the …, 2020)
Where a SMILES comes first, the peptide text is derived from it. Bridges are numbered along the chain shown (N, C = ends). Roman numbers before positions name the chains, in order. [ ]: non-standard residue; d: D form. PEG3 = NCCOCCOCCOCCC(=O)O; Dap = NC[C@H](N)C(=O)O

Key:
ovariectomized mice = format: in vivo, mouse; conditions: OVX mice, 5 µmol/kg i.v. once weekly, 4 wk, vs vehicle
Summary of the method: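 C57BL/6J ovariectomized mice, kept specific-pathogen-free, were given test compound i.v. once weekly for 4 wk. Sham-operated and vehicle groups served as controls. Bones were fixed in 70% ethanol and scanned by µCT, and 3D structural indices were computed. Undecalcified tibiae were embedded in glycol methacrylate and cut into 5 µm sections. Sections were stained with toluidine blue for osteoblast parameters and TRAP for osteoclast parameters. Data are mean ± SEM.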

mouse PlxnB1 = biological target: T1, mouse PlxnB1 (Mus musculus, UniProt Q8CJH3); assay: Surface plasmon resonance; format: binding
T1 sequence (Q8CJH3 20-479 limits assumed): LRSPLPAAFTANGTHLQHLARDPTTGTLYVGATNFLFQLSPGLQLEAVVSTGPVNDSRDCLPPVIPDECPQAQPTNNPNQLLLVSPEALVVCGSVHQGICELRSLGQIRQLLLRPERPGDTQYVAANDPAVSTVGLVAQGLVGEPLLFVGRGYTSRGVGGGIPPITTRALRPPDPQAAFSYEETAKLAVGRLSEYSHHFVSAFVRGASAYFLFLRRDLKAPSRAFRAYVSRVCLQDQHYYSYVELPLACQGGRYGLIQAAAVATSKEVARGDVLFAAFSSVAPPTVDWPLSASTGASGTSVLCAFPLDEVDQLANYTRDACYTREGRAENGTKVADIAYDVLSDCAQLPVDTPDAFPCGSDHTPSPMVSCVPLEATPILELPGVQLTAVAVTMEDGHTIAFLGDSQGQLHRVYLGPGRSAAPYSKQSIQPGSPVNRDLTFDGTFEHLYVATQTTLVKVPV

[1] = test system: Col1a1, Alpl, Bglap expression in mouse primary osteoblasts; assay: qPCR of genes implicated in osteoblastic bone formation in primary osteoblasts; format: cell-based; conditions: with or without Sema4D-Fc, vs vehicle control
[2] = test system: mouse primary osteoblasts (calvarial cells); assay: Bone nodule formation in primary calvarial cells, alizarin red S staining; format: cell-based; conditions: 10 µg/mL mouse Sema4D-Fc; peptide 0.05, 0.5, 5 µM; 21 d

**Q.** For CC[C@H](C)[C@@H]1NC(=O)[C@H](Cc2ccc(O)cc2)NC(=O)[C@@H]2CCCN2C(=O)[C@H](CCCNC(=N)N)NC(=O)[C@@H](Cc2c[nH]c3ccccc23)NC(=O)CSC[C@@H](C(=O)NCC(=O)NCCOCCOCCOCCC(=O)NC[C@H](NC(=O)CCOCCOCCOCCNC(=O)CNC(=O)[C@@H]2CSCC(=O)N[C@H](Cc3c[nH]c4ccccc34)C(=O)N[C@@H](CCCNC(=N)N)C(=O)N3CCC[C@H]3C(=O)N[C@@H](Cc3ccc(O)cc3)C(=O)N[C@@H]([C@@H](C)CC)C(=O)N[C@@H](CCC(=O)O)C(=O)N[C@@H](CCCNC(=N)N)C(=O)N[C@@H](Cc3c[nH]c4ccccc34)C(=O)N[C@@H]([C@@H](C)O)C(=O)NCC(=O)N[C@@H](CCCNC(=N)N)C(=O)N[C@@H](CC(C)C)C(=O)N[C@@H]([C@@H](C)CC)C(=O)N[C@@H](C(C)C)C(=O)N2)C(N)=O)NC(=O)[C@H](C(C)C)NC(=O)[C@H]([C@@H](C)CC)NC(=O)[C@H](CC(C)C)NC(=O)[C@H](CCCNC(=N)N)NC(=O)CNC(=O)[C@H]([C@@H](C)O)NC(=O)[C@H](Cc2c[nH]c3ccccc23)NC(=O)[C@H](CCCNC(=N)N)NC(=O)[C@H](CCC(=O)O)NC1=O [PB1d6A9] (I: {CH2CO}-[dW]RPYIERWTGRLIVCG[PEG3][Dap]-NH2 / II: {CH2CO}-[dW]RPYIERWTGRLIVCG[PEG3]; amide I:18-II:C; thioether I:N-I:15, II:N-II:15), which “bone loss, µCT of femurs” value (ovariectomized mice) is on record?
**A.** clear suppression of bone loss

**Q.** What about the Kd (mouse PlxnB1) of the same compound?
**A.** 0.2 nM

**Q.** What about the “decrease in dissociation rate of dimer over monomer, mouse PlxnB1” value (mouse PlxnB1; PB1d6A9 vs PB1m6A9) of the same compound?
**A.** 10 fold

**Q.** What about the “improvement in KD of dimer over monomer, mouse PlxnB1” value (mouse PlxnB1; PB1d6A9 vs PB1m6A9) of the same compound?
**A.** ~220 fold

**Q.** And the “increase in association rate of dimer over monomer, mouse PlxnB1” value (mouse PlxnB1; PB1d6A9 vs PB1m6A9)?
**A.** 22 fold

**Q.** And the “expression of Col1a1, Alpl and Bglap” value [1]?
**A.** enhanced

**Q.** And the “bone nodule formation (alizarin red S)” value [2]?
**A.** dose-dependent increases in bone formation
